Several values for one entry are separate records, joined by “and”; a condition that tells them apart may be missing. Identical values can stand only once. Activity calls are given as the source filed them. The rule behind the calls is not given here.
Legend:
[1] = target: T1, D(4) dopamine receptor (Homo sapiens, UniProt P21917); assay: Displacement of [3H]spiperone from human dopamine D4.4 receptor expressed in CHO cells; assay type: cell-based
T1 sequence (P21917 whole entry): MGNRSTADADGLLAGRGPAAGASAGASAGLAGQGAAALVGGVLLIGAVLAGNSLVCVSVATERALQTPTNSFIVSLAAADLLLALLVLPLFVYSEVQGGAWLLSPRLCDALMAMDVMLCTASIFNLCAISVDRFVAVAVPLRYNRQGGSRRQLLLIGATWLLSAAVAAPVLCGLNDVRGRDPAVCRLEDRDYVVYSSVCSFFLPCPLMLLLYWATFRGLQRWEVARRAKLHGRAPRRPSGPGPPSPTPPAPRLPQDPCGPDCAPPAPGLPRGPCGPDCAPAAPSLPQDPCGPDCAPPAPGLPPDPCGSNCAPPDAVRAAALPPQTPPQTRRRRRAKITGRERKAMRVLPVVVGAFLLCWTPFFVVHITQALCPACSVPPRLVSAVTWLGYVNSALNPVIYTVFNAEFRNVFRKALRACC

[2] = target: D(1A) dopamine receptor (Bos taurus, UniProt Q95136); assay: Displacement of [3H]SCH23390 from dopamine D1 receptor in bovine striatum
Summary of the method: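 Bovine striatal homogenate was incubated with [3H]SCH 23390 and test compounds under the same binding conditions as the D2-family assays. Competition curves were fitted by sigmoid non-linear regression with logEC50 and Hill coefficient free. EC50 was converted to Ki by Cheng–Prusoff. Each experiment was run in triplicate.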

[3] = target: T2, D(4) dopamine receptor (Homo sapiens) (UniProt P21917); assay: Antagonist activity at human D4.4 receptor expressed in CHO cells assessed as inhibition of quinpirole-induced reduction in cAMP accumulation after 20 mins by luminescence assay; assay type: functional, cell-based
T2 sequence (whole entry): T1 sequence (P21917 whole entry)

[4] = target: T3, D(2) dopamine receptor (Homo sapiens, UniProt P14416); assay: Displacement of [3H]spiperone from human dopamine D2short receptor expressed in CHO cells; assay type: cell-based
[5] = target: D(3) dopamine receptor (Homo sapiens, UniProt P35462); assay: Displacement of [3H]spiperone from human dopamine D3 receptor expressed in CHO cells; assay type: cell-based
[6] = target: T3, D(2) dopamine receptor; assay: Displacement of [3H]spiperone from human dopamine D2long receptor expressed in CHO cells; assay type: cell-based
[7] = target: T2, D(4) dopamine receptor (Homo sapiens); assay: Partial agonist activity at human D4.4 receptor expressed in CHO cells assessed as inhibition of forskolin-stimulated cAMP accumulation after 20 mins by luminescence assay relative to quinpirole; assay type: functional, cell-based
Summary of the method: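 CHO cells expressing D4.4 were seeded 24 h ahead at 10,000 cells/well and washed with Krebs Ringer buffer, pH 7.4. Cells were exposed to graded compound concentrations with forskolin for 20 min at 25 °C. cAMP was read by cAMP-Glo luminescence, a PKA–luciferase readout. Quinpirole served as the reference full agonist. EC50 and Emax were taken from at least three experiments, each in triplicate.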

D(3) dopamine receptor, sequence (P35462 whole entry): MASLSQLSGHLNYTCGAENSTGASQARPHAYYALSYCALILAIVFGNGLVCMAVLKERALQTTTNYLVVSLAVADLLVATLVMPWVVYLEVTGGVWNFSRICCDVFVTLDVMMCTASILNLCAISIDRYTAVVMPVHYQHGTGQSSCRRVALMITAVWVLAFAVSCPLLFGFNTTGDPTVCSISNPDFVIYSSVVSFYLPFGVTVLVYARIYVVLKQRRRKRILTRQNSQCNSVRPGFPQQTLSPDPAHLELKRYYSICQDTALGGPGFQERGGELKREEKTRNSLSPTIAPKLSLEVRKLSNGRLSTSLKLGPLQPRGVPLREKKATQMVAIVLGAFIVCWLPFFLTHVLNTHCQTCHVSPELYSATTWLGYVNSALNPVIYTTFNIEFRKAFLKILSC
T3 sequence (P14416 whole entry): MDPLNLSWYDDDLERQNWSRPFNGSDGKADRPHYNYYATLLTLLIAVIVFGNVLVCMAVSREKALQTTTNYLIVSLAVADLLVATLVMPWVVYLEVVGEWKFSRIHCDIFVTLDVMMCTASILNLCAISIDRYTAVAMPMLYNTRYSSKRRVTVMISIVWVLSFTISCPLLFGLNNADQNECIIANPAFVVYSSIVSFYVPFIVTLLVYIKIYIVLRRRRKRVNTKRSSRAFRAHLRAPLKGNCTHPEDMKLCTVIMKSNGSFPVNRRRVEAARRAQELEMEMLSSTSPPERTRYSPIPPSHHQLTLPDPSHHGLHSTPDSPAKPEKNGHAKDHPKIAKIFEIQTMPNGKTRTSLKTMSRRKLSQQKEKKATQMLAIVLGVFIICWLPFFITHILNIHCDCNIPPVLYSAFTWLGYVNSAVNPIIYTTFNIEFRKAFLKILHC
D(1A) dopamine receptor, sequence (Q95136 whole entry): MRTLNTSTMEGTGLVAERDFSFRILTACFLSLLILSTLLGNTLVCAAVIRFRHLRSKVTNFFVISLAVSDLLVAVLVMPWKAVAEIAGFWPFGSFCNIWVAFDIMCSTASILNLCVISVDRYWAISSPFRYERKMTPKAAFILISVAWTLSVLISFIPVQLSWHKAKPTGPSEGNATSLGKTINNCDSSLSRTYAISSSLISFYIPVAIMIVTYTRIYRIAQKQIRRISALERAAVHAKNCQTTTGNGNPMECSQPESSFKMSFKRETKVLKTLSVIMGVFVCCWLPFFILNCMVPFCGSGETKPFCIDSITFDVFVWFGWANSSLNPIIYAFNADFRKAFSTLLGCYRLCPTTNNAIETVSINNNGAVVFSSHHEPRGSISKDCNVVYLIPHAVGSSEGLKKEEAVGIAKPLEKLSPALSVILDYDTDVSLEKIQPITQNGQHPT

Ki [1] | Ki [2] | inhibition [3] | Ki [4] | Ki [5] | Ki [6] | Efficacy [7] | Compound
0.0025 µM and 0.0045 µM | 1.5 µM and 1.7 µM | Active | 0.033 µM and 0.24 µM | 0.02 µM and 0.023 µM | 0.055 µM and 0.35 µM | 19% | c1ccc(N2CCN(Cc3cnn(-c4cc5ccc4CCc4ccc(cc4)CC5)c3)CC2)cc1
– | 1.6 µM | – | – | – | – | 40% | c1ccc(N2CCN(Cc3cnn(-c4ccccc4)c3)CC2)cc1
– | 0.44 µM | – | – | – | – | – | NCCc1ccc(O)c(O)c1 [DOPAMINE]
0.045 µM | 2.6 µM | – | 0.028 µM | 0.018 µM | 0.039 µM | – | c1ccc(-n2cc(CN3CCN(c4cc5ccc4CCc4ccc(cc4)CC5)CC3)cn2)cc1
